Measurements from paper PMC8851253 (Heliyon, 2022).

Columns and labels:
[1] = test system: intracellular amastigotes of L. panamensis; experiment: Anti-leishmanial activity, GFP flow cytometry in infected U-937 cells; assay type: cell-based, Leishmania panamensis; conditions: for EC50: Leishmania panamensis, U-937, 72 h, read-out: Anti-leishmanial EC50; for SI (anti-leishmanial): Selectivity index = LC50 (U-937)/EC50 (L. panamensis); for Anti-leishmanial activity class: L. panamensis
Summary of the method: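 L. panamensis GFP strain MHOM/CO/87/UA140 stationary promastigotes infect PMA-treated U-937 cells (3×10^5 cells/mL) at 15:1, 3 h at 34 °C, 5% CO2, then washed. At 24 h, test compound (50.0, 12.5, 3.1, 0.8 µg/mL) is added for 72 h at 37 °C. Flow cytometry at 488/525 nm over 10,000 events gives MFI, corrected with uninfected cells. Amphotericin B is the control. Triplicate, two experiments. SI = U-937 LC50/EC50.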

[2] = test system: intracellular amastigotes of T. cruzi (Tulahuen strain); assay type: cell-based, Trypanosoma cruzi; conditions: for SI (anti-trypanosomal): Selectivity index = LC50 (U-937)/EC50 (T. cruzi); for EC50: Trypanosoma cruzi, TULAHUEN, U-937, 72 h, read-out: Anti-trypanosomal EC50
Summary of the method: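 T. cruzi Tulahuen (β-galactosidase-transfected) epimastigotes are grown 10 days at 26 °C. U-937 cells (2.5×10^4/100 µL, 0.16 µM PMA) are infected at 5:1 for 24 h at 37 °C, 5% CO2, RPMI/10% FBS, then washed. Six serial compound dilutions run for 72 h. CPRG 100 µM plus 0.1% NP-40 for 4 h, dark, then OD 570 nm, blank-subtracted. Benznidazole is the control. Triplicate, ≥2 experiments. SI = U-937 LC50/EC50.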

[3] = test system: P. falciparum (3D7 strain); experiment: Anti-plasmodial activity, pLDH assay; assay type: cell-based, Plasmodium falciparum; conditions: for EC50: Plasmodium falciparum, 3D7, 72 h, read-out: Anti-plasmodial EC50; for SI (anti-plasmodial): Selectivity index = LC50 (U-937)/EC50 (P. falciparum)
Summary of the method: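 Asynchronous P. falciparum 3D7 at 0.5% parasitemia, 1% hematocrit in RPMI-1640/1% Albumax II is exposed to test compound at 100, 25, 3.125 and 0.78 µg/mL. Incubation is 72 h at 37 °C under 90% N2/5% CO2/5% O2. Freeze-thawed lysate goes into Malstat (pH 9.0) plus NBT/PES for 1 h in the dark. pLDH is read at 650 nm, blank-subtracted. Chloroquine is the control. SI = U-937 LC50/EC50.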

[4] = In vitro cytotoxic activity, MTT assay; assay type: cell-based, human; conditions: human, U-937 cells, Cytotoxicity LC50, U-937 cells, MTT, ±SD (n = 3)
Summary of the method: (§1)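 Human U-937 macrophages in RPMI 1640/10% FBS are exposed to test compound from 200 to 0.19 µg/mL. MTT formazan is read as OD at 570 nm, with untreated cells as the viability control. Triplicate. LC50 comes from Probit linear regression of dose-response. Classes: LC50 <100 µM potentially cytotoxic, 100–<200 µM mildly cytotoxic, ≥200 µM noncytotoxic.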

U-937 cells = experiment: In vitro cytotoxic activity, MTT assay; assay type: cell-based, human; conditions: for Degree of cytotoxicity: class by LC50 scale of b21
Summary of the method: as §1

O=C(/C=C/c1ccc([N+](=O)[O-])cc1)c1cc2ccccc2oc1=O [Compound A8, 3-[(2E)-3-(4-nitrophenyl)prop-2-enoyl]-2H-chromen-2-one]
EC50 [1]: 197 ± 76.9 µM
SI (anti-leishmanial) [1]: 3.05
SI (anti-trypanosomal) [2]: 1.91
EC50 [2]: 314 ± 19.9 µM
EC50 [3]: 18.4 ± 1 µM

O=C(Cn1ccnc1[N+](=O)[O-])NCc1ccccc1 [Benznidazole, reference compound]
SI (anti-trypanosomal) [2]: >13.83
EC50 [2]: 14.5 ± 0.1 µM
CC50 [4]: > 200 µM

O=C(/C=C/c1ccccc1)c1cc2ccccc2oc1=O [Compound A1, 3-[(2E)-3-phenylprop-2-enoyl]-2H-chromen-2-one]
Anti-leishmanial activity class [1]: highly active (Compounds with EC50 ≤ 25 μM were considered highly active)
EC50 [1]: 3.7 ± 0.5 µM
SI (anti-leishmanial) [1]: 1.82
SI (anti-trypanosomal) [2]: 0.15
EC50 [2]: 44.1 ± 4.2 µM
CC50 [4]: 6.7 ± 0.1 µM
EC50 [3]: 25.7 ± 3.5 µM
SI (anti-plasmodial) [3]: 0.26

O=C(/C=C/c1cccc([N+](=O)[O-])c1)c1cc2ccccc2oc1=O [Compound A7, 3-[(2E)-3-(3-nitrophenyl)prop-2-enoyl]-2H-chromen-2-one]
EC50 [1]: 64.7 ± 8.6 µM
SI (anti-leishmanial) [1]: 1.73
SI (anti-trypanosomal) [2]: 0.23
EC50 [2]: 496 ± 62 µM
Degree of cytotoxicity (U-937 cells): mildly cytotoxic (100 ≤ LC50 < 200 μM)
CC50 [4]: 112 ± 10.6 µM
EC50 [3]: 17.9 ± 1.7 µM

O=c1ccc2ccccc2o1 [Coumarin, reference compound]
EC50 [1]: 64.4 ± 21.8 µM
SI (anti-leishmanial) [1]: 0.20
SI (anti-trypanosomal) [2]: <1.83
EC50 [2]: > 7 µM
CC50 [4]: 12.9 ± 0.5 µM
EC50 [3]: 50.7 ± 5.7 µM
SI (anti-plasmodial) [3]: 0.25

C[C@@H]1[C@H](O)[C@@H](C)/C=C/C=C/C=C/C=C/C=C/C=C/C=C/[C@H](O[C@@H]2O[C@H](C)[C@@H](O)[C@H](N)[C@@H]2O)C[C@@H]2O[C@](O)(C[C@@H](O)C[C@@H](O)[C@H](O)CC[C@@H](O)C[C@@H](O)CC(=O)O[C@H]1C)C[C@H](O)[C@H]2C(=O)O [Amphotericin B, reference compound]
EC50 [1]: 0.3 ± 0.1 µM
SI (anti-leishmanial) [1]: 108.67
CC50 [4]: 32.6 ± 4 µM

O=C(/C=C/c1ccc(Cl)cc1)c1cc2ccccc2oc1=O [Compound A9, 3-[(2E)-3-(4-chlorophenyl)prop-2-enoyl]-2H-chromen-2-one]
EC50 [1]: 59.1 ± 12.7 µM
SI (anti-leishmanial) [1]: 0.73
SI (anti-trypanosomal) [2]: 0.83
EC50 [2]: 52.1 ± 3.3 µM
CC50 [4]: 43.4 ± 3.9 µM
EC50 [3]: 18.9 ± 1.5 µM

O=C(/C=C/c1cccc(O)c1)c1cc2ccccc2oc1=O [Compound A5, 3-[(2E)-3-(3-hydroxyphenyl)prop-2-enoyl]-2H-chromen-2-one]
EC50 [1]: 2.1 ± 0.2 µM
SI (anti-leishmanial) [1]: 2.85
SI (anti-trypanosomal) [2]: 0.31
EC50 [2]: 18.7 ± 2.4 µM
CC50 [4]: 5.9 ± 0.2 µM
EC50 [3]: 26.7 ± 3.6 µM
SI (anti-plasmodial) [3]: 0.22

O=C(/C=C/c1cccc(Br)c1)c1cc2ccccc2oc1=O [Compound A10, 3-[(2E)-3-(3-bromophenyl)prop-2-enoyl]-2H-chromen-2-one]
EC50 [1]: 32.8 ± 3 µM
SI (anti-trypanosomal) [2]: 0.98
EC50 [2]: 114 ± 8.5 µM
Degree of cytotoxicity (U-937 cells): mildly cytotoxic (100 ≤ LC50 < 200 μM)
Toxicity class (U-937 cells; class by United Nations 2009 scale): moderately toxic (from 50 to 200 μM moderately toxic)
CC50 [4]: 112 ± 8.2 µM
EC50 [3]: 19.6 ± 1.7 µM

O=C(/C=C/c1ccc(Br)cc1)c1cc2ccccc2oc1=O [Compound A11, 3-[(2E)-3-(4-bromophenyl)prop-2-enoyl]-2H-chromen-2-one]
EC50 [1]: 31.4 ± 4.2 µM
SI (anti-leishmanial) [1]: 1.02
SI (anti-trypanosomal) [2]: 0.72
EC50 [2]: 44.4 ± 3.5 µM
CC50 [4]: 32.1 ± 2.2 µM
EC50 [3]: 20.9 ± 1.2 µM
SI (anti-plasmodial) [3]: 1.54

CCN(CC)CCCC(C)Nc1ccnc2cc(Cl)ccc12 (stereo not shown) [Chloroquine, reference compound]
CC50 [4]: 155 ± 5.2 µM
EC50 [3]: 3.3 ± 0.4 µM
SI (anti-plasmodial) [3]: 46.34

CCOc1cc(/C=C/C(=O)c2cc3ccccc3oc2=O)ccc1O [Compound A12, 3-[(2E)-3-(3-ethoxy-4-hydroxyphenyl)prop-2-enoyl]-2H-chromen-2-one]
EC50 [1]: 6.6 ± 1.3 µM
SI (anti-leishmanial) [1]: 1.29
SI (anti-trypanosomal) [2]: 0.21
EC50 [2]: 41.2 ± 1.1 µM
CC50 [4]: 8.5 ± 1.6 µM
EC50 [3]: 15 ± 0.5 µM
SI (anti-plasmodial) [3]: 0.57

O=C(/C=C/c1ccc(O)cc1)c1cc2ccccc2oc1=O [Compound A6, 3-[(2E)-3-(4-hydroxyphenyl)prop-2-enoyl]-2H-chromen-2-one]
EC50 [1]: 8.2 ± 4 µM
SI (anti-leishmanial) [1]: 0.91
SI (anti-trypanosomal) [2]: 0.17
EC50 [2]: 43.2 ± 6.4 µM
CC50 [4]: 7.5 ± 0.4 µM
EC50 [3]: 16.6 ± 0.9 µM
SI (anti-plasmodial) [3]: 0.45

COc1cccc(/C=C/C(=O)c2cc3ccccc3oc2=O)c1 [Compound A2, 3-[(2E)-3-(3-methoxyphenyl)prop-2-enoyl]-2H-chromen-2-one]
EC50 [1]: 2.5 ± 0.2 µM
SI (anti-leishmanial) [1]: 2.31
SI (anti-trypanosomal) [2]: 0.20
EC50 [2]: 28.4 ± 5.7 µM
CC50 [4]: 5.8 ± 0.1 µM
EC50 [3]: 23.3 ± 1.5 µM
SI (anti-plasmodial) [3]: 0.25

O=C(/C=C/c1ccccc1)c1ccccc1 [Chalcone, reference compound]
EC50 [1]: 15 ± 1.44 µM
SI (anti-leishmanial) [1]: 1.86
SI (anti-trypanosomal) [2]: 0.28
EC50 [2]: 99.9 ± 39 µM
CC50 [4]: 27.9 ± 0.5 µM
EC50 [3]: 769 ± 72 µM
SI (anti-plasmodial) [3]: 0.04

COc1ccc(/C=C/C(=O)c2cc3ccccc3oc2=O)cc1 [Compound A3, 3-[(2E)-3-(4-methoxyphenyl)prop-2-enoyl]-2H-chromen-2-one]
EC50 [1]: > 6 µM
SI (anti-leishmanial) [1]: <1.89
SI (anti-trypanosomal) [2]: 0.03
EC50 [2]: 327 ± 62.4 µM
CC50 [4]: 11.4 ± 2.3 µM
EC50 [3]: 38.7 ± 5.6 µM
SI (anti-plasmodial) [3]: 0.29

Cc1cccc(/C=C/C(=O)c2cc3ccccc3oc2=O)c1 [Compound A4, 3-[(2E)-3-(3-methylphenyl)prop-2-enoyl]-2H-chromen-2-one]
Anti-leishmanial activity class [1]: highly active (Compounds with EC50 ≤ 25 μM were considered highly active)
EC50 [1]: 10.7 ± 5.7 µM
SI (anti-leishmanial) [1]: 0.53
SI (anti-trypanosomal) [2]: 0.11
EC50 [2]: 50 ± 5.3 µM
CC50 [4]: 5.7 ± 0.1 µM
EC50 [3]: 35.3 ± 1.4 µM
SI (anti-plasmodial) [3]: 0.16

O=C(/C=C/c1ccc2c(c1)OCO2)c1cc2ccccc2oc1=O [Compound A13, 3-[(2E)-3-(1,3-benzodioxol-5-yl)prop-2-enoyl]-2H-chromen-2-one]
EC50 [1]: > 20 µM
SI (anti-leishmanial) [1]: <1.90
SI (anti-trypanosomal) [2]: 0.30
EC50 [2]: 129 ± 11 µM
CC50 [4]: 38 ± 3.4 µM
EC50 [3]: 15.2 ± 1.1 µM
